# Measurements published in ChEMBL document CHEMBL1154423, “Activity of colistin against heteroresistant Acinetobacter baumannii and emergence of resistance in an in vitro pharmacokinetic/pharmacodynamic model” (Antimicrob Agents Chemother, 2007).
# Experiments:
# [1] = Cmax in in vitro PK/PD model at loading dose of 0.30 mg and maintenance dose of 0.23 mg dosed at 8 hrs intervals; assay type: ADME, organism-based; parameters: dose 0.3 mg
# [2] = Cmax in in vitro PK/PD model at loading dose of 0.90 mg and maintenance dose of 0.89 mg dosed at 24 hrs intervals; assay type: ADME, organism-based; parameters: dose 0.9 mg
# [3] = Cmax in in vitro PK/PD model at loading dose of 0.45 mg and maintenance dose of 0.39 mg dosed at 12 hrs intervals; assay type: ADME, organism-based; parameters: dose 0.45 mg
# Acinetobacter baumannii [4] = test: Antimicrobial activity against gentamicin and ciprofloxacin resistant Acinetobacter baumannii ATCC 19606; assay type: functional, organism-based
# Acinetobacter baumannii [5] = test: Antibacterial activity against Acinetobacter baumannii ATCC 19606 assessed as AUBC (0 to 72 hrs) normalized to log10CFU/ml in in vitro PK/PD model at loading dose of 0.90 mg and maintenance dose of 0.89 mg dosed at 24 hrs intervals; assay type: functional, organism-based
# In short: (§1)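 One-compartment in vitro PK/PD model at 37°C. Cation-adjusted Mueller-Hinton broth was pumped from a reservoir into the central compartment, with an early-log-phase inoculum of about 10^6 CFU/ml. Colistin sulfate simulated human colistin PK. Intermittent regimens were dosed into the central compartment; for the continuous regimen, colistin was spiked into the reservoir broth. Viable counts were by spiral plating over 0–72 h, AUBC0-72 normalized to log10 CFU/ml at t=0, n=3.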
# Acinetobacter baumannii [6] = test: Antibacterial activity against Acinetobacter baumannii isolate 6 assessed as AUBC (0 to 72 hrs) normalized to log10CFU/ml in in vitro PK/PD model at loading dose of 0.45 mg and maintenance dose of 0.39 mg dosed at 12 hrs intervals; assay type: functional, organism-based; in short: as §1
# Acinetobacter baumannii [7] = test: Antibacterial activity against Acinetobacter baumannii isolate 6 assessed as AUBC (0 to 72 hrs) normalized to log10CFU/ml in in vitro PK/PD model at loading dose of 0.30 mg and maintenance dose of 0.23 mg dosed at 8 hrs intervals; assay type: functional, organism-based; in short: as §1
# Acinetobacter baumannii [8] = test: Antibacterial activity against Acinetobacter baumannii ATCC 19606 assessed as AUBC (0 to 72 hrs) normalized to log10CFU/ml in in vitro PK/PD model at loading dose of 0.30 mg and maintenance dose of 0.23 mg dosed at 8 hrs intervals; assay type: functional, organism-based; in short: as §1
# Acinetobacter baumannii [9] = test: Antibacterial activity against Acinetobacter baumannii ATCC 19606 assessed as AUBC (0 to 72 hrs) normalized to log10CFU/ml in in vitro PK/PD model at loading dose of 0.45 mg and maintenance dose of 0.39 mg dosed at 12 hrs intervals; assay type: functional, organism-based; in short: as §1
# Acinetobacter baumannii [10] = test: Antibacterial activity against Acinetobacter baumannii ATCC 19606 assessed as AUBC (0 to 72 hrs) normalized to log10CFU/ml in in vitro PK/PD model at continuous maintenance dose of 4.5 ug/ml; assay type: functional, organism-based; in short: as §1
# Acinetobacter baumannii [11] = test: Antimicrobial activity against Ceftazidime resistant Acinetobacter baumannii isolate 6; assay type: functional, organism-based
# Acinetobacter baumannii [12] = test: Antibacterial activity against Acinetobacter baumannii isolate 6 assessed as AUBC (0 to 72 hrs) normalized to log10CFU/ml in in vitro PK/PD model at continuous maintenance dose of 4.5 ug/ml; assay type: functional, organism-based; in short: as §1
# Acinetobacter baumannii [13] = test: Antibacterial activity against Acinetobacter baumannii isolate 6 assessed as AUBC (0 to 72 hrs) normalized to log10CFU/ml in in vitro PK/PD model at loading dose of 0.90 mg and maintenance dose of 0.89 mg dosed at 24 hrs intervals; assay type: functional, organism-based; in short: as §1
Sequence,Cmax [1] [ng/mL],Cmax [2] [ng/mL],Cmax [3] [ng/mL],MIC (Acinetobacter baumannii [4]) [µg/mL],AUBC (Acinetobacter baumannii [5]) [log10CFU/ml],AUBC (Acinetobacter baumannii [6]) [log10CFU/ml],AUBC (Acinetobacter baumannii [7]) [log10CFU/ml],AUBC (Acinetobacter baumannii [8]) [log10CFU/ml],AUBC (Acinetobacter baumannii [9]) [log10CFU/ml],AUBC (Acinetobacter baumannii [10]) [log10CFU/ml],MIC (Acinetobacter baumannii [11]) [µg/mL],AUBC (Acinetobacter baumannii [12]) [log10CFU/ml],AUBC (Acinetobacter baumannii [13]) [log10CFU/ml]
COLISTIN [listing 1 of 2 here],3000,9000,4500,–,–,–,–,–,–,–,–,–,–
COLISTIN [listing 2 of 2 here],–,–,–,1,67,64.9,68,68.5,68.5,72.7,1,65.6,58.5
